The source of these data is ChEMBL document CHEMBL2346542, “Preliminary biological evaluation and mechanism of action studies of selected 2-arylindoles against glioblastoma” (Bioorg Med Chem, 2013).

In assay [1] the test system is U-87 MG. Put plainly: Induction of oxidative stress in human U87MG cells assessed as increase in reactive oxygens species generation at 100 uM after 1 hr by H2DCFDA dye based flow cytometry. The conditions noted are these: U-87MG ATCC. The class given is functional, cell-based. Summed up: (§1)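 1321N1 (DMEM, 10% FBS, 2 mM glutamine) or U87MG (EMEM, 10% FBS, glutamine, pyruvate, NEAA) cells seeded at 20,000/well and attached overnight. Loaded with 25 µM carboxy-H2DCFDA for 30 min at 37 °C in the dark, then treated for 60 min; TBHP 100 µM was the positive control, vehicle ≤0.5% ethanol/DMSO. Washed in HBSS, trypsinised, then flow cytometry at 488/519 nm.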

The subject of assay [2] is 1321-N1. Put plainly: Induction of oxidative stress in human 1321N1 cells assessed as increase in reactive oxygens species generation at 100 uM after 1 hr by H2DCFDA dye based flow cytometry. It counts as functional, cell-based. Summed up:
as §1

Assay [3] has as its system U-87 MG. Put plainly: Induction of oxidative stress in human U87MG cells assessed as increase in reactive oxygens species generation at 500 uM after 1 hr by H2DCFDA dye based flow cytometry. It counts as functional, cell-based. The conditions noted are these: U-87MG ATCC. Summed up: (§2)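 Cells at 20,000/well in six-well plates, attached overnight. Loaded with 25 µM carboxy-H2DCFDA for 30 min at 37 °C in the dark, then given compound at 500 µM for 60 min. Positive control TBHP 100 µM. Washed in HBSS, trypsinized, resuspended in PBS, strained. Flow cytometry at FITC ex/em 488/519 nm. Vehicle ≤0.5% ethanol and DMSO.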

Assay [4] has as its system 1321-N1. Put plainly: Induction of oxidative stress in human 1321N1 cells assessed as increase in reactive oxygens species generation at 500 uM after 1 hr by H2DCFDA dye based flow cytometry. The class given is functional, cell-based. Summed up:
as §2

Assay [5] concerns 1321-N1. Put plainly: Induction of autophagy in human 1321N1 cells assessed as acidic vesicular organelle formation at 500 uM after 1 hr by acridine orange based flow cytometry in presence of 5 mM, MA. It counts as functional, cell-based. Summed up:
(§3)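 Acridine orange AVO assay as above: compound at 500 µM for 60 min, given together with 3-methyladenine 5 mM dissolved in medium. Then 3 µM acridine orange for 15 min at 37 °C, flow cytometry at ex/em 488/615 nm. Two experiments.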

The subject of assay [6] is U-87 MG. Put plainly: Induction of autophagy in human U87MG cells assessed as acidic vesicular organelle formation at 500 uM after 1 hr by acridine orange based flow cytometry. The class given is functional, cell-based. The conditions noted are these: U-87MG ATCC. Summed up:
(§4)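 Cells at 20,000/well in six-well plates, attached overnight. Treated with compound at 500 µM for 60 min, then stained with 3 µM acridine orange for 15 min at 37 °C in the dark. Washed in PBS, trypsinized, strained. Red fluorescence read by flow cytometry at ex/em 488/615 nm (PE-Texas Red). Vehicle ≤0.5% ethanol. One of two experiments shown.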

The subject of assay [7] is U-87MG ATCC. Put plainly: Antiproliferative activity against human U87MG cells assessed as inhibition of cell viability after 48 hrs by MTS assay in presence of 500 uM antioxidant, ascorbic acid. The class given is functional, cell-based.
The subject of assay [8] is U-87 MG. Put plainly: Induction of autophagy in human U87MG cells assessed as acidic vesicular organelle formation at 500 uM after 1 hr by acridine orange based flow cytometry in presence of 5 mM, MA. The conditions noted are these: U-87MG ATCC. The class given is functional, cell-based. Summed up: as §3
In assay [9] the test system is 1321-N1. Put plainly: Induction of oxidative stress in human 1321N1 cells assessed as reactive oxygens species generation at 500 uM after 1 hr by H2DCFDA dye based flow cytometry in presence of 500 uM antioxidant, ascorbic acid. It counts as functional, cell-based. Summed up:
(§5)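 Run as the carboxy-H2DCFDA ROS flow-cytometry assay (25 µM dye for 30 min, then compound at 500 µM for 60 min, read at ex/em 488/519 nm), with ascorbic acid 500 µM added under the same procedure and time point.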

The nature of assay [10]: Antiproliferative activity against human IN1265 cells assessed as inhibition of cell growth after 72 hrs by MTT assay. It counts as functional, cell-based. Summed up:
(§6)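 Short-term GBM cultures derived from tumour biopsies, and U251MG, kept in Hams F10 with 10% foetal calf serum at 37 °C without CO2. Cells seeded at 10³ per well and grown 48 h. Then dosed at 0.01–1000 µM in quadruplicate, compound renewed every 24 h, followed by 24 h recovery in compound-free medium. MTT (1 mg/mL) added for 4 h, formazan dissolved in DMSO, OD570 read. IC50 from nonlinear regression vs untreated controls.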

For assay [11], the system named is U-87 MG. Put plainly: Induction of oxidative stress in human U87MG cells assessed as reactive oxygens species generation at 500 uM after 1 hr by H2DCFDA dye based flow cytometry in presence of 500 uM antioxidant, ascorbic acid. It counts as functional, cell-based. The conditions noted are these: U-87MG ATCC. Summed up: as §5
Assay [12] in a line: Antiproliferative activity against human IN859 cells assessed as inhibition of cell growth […] by MTS assay. The class given is functional, cell-based.
The subject of assay [13] is 1321-N1. Put plainly: Induction of autophagy in human 1321N1 cells assessed as acidic vesicular organelle formation at 500 uM after 1 hr by acridine orange based flow cytometry. It counts as functional, cell-based. Summed up:
as §4

Assay [14] is described as follows: Antiproliferative activity against human IN1760 cells assessed as inhibition of cell growth after 72 hrs by MTT assay. It counts as functional, cell-based. The conditions noted are these: IN1760, 72 h. Summed up: as §6
The nature of assay [15]: Antiproliferative activity against human IN1472 cells assessed as inhibition of cell growth after 72 hrs by MTT assay. The class given is functional, cell-based. The conditions noted are these: IN1472, 72 h. Summed up: as §6
The subject of assay [16] is 1321-N1. Put plainly: Antiproliferative activity against human 1321N1 cells assessed as inhibition of cell viability after 48 hrs by MTS assay in presence of 500 uM antioxidant, ascorbic acid. The class given is functional, cell-based.
Assay [17] is described as follows: Antiproliferative activity against human U251MG cells assessed as inhibition of cell growth after 72 hrs by MTT assay. The class given is functional, cell-based. The conditions noted are these: U-251, 72 h. Summed up:
as §6

The nature of assay [18]: Antiproliferative activity against human U87MG cells assessed as inhibition of cell growth after 48 hrs by MTS assay. The class given is functional, cell-based, U-87MG ATCC. Summed up:
(§7)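 1321N1 grown in DMEM with 10% FBS and 2 mM L-glutamine; U87MG in EMEM with 10% FBS, 2 mM L-glutamine, 1 mM pyruvate and 1% NEAA; 37 °C, 5% CO2. Seeded overnight at 3500 (1321N1) or 4000 (U87MG) cells/200 μl, 50–60% confluent. Compound added in quadruplicate for 48 h. MTS reagent added for 60 min, A490 read. IC50 vs vehicle (≤0.5% ethanol or DMSO) by nonlinear regression.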

Assay [19] is described as follows: Antiproliferative activity against human 1321N1 cells assessed as inhibition of cell growth after 48 hrs by MTS assay. It counts as functional, cell-based. Summed up: as §7
Assay [20] is described as follows: Antiproliferative activity against human U87MG cells assessed as inhibition of cell growth at 400 uM after 48 hrs by MTS assay. The class given is functional, U-87MG ATCC. The conditions noted are these: U-87 MG, read-out: GI.

Active and inactive are the calls of the source. The calls are words filed in the database; no cut-off is given here.

Turning to `CC(C)(C)OO`, the result in assay [1] and in assay [2] was Active.

`OCc1c(-c2ccccc2)[nH]c2ccccc12`: the outcome in assay [3] and in [4] was Active.

`Oc1ccccc1-c1cc2ccccc2[nH]1` [2-(2'-HYDROXYPHENYL)-1H-INDOLE]: the result in assay [3], in [6], in assay [4] and in assay [13] was Active. Moreover, the outcome in assay [5], in assay [8], in assay [9] and in assay [11] was inactive. For the same compound, the inhibition entry in [7] and in [16] was “inactive” in each case. Moreover, the half-inhibitory concentration (IC50) in [10] is 90 µM; in [12], 400 µM; in assay [14], over 1000 µM; in assay [15], 48 µM; in assay [17], 92 µM.

Regarding `COc1ccccc1-c1cc2ccccc2[nH]1` [2-(2'-METHOXYPHENYL)-1H-INDOLE], the outcome in assay [3] and in assay [4] was inactive. Further, the IC50 entry in [18] (u-87mg atcc) and in [19] (1321-n1) was “Not Active” in each case.

For the compound `O=Cc1c(-c2ccccc2)[nH]c2ccccc12` [2-PHENYL-1H-INDOLE-3-CARBALDEHYDE], the IC50 entry in assay [18] (u-87mg atcc) and in assay [19] (1321-n1) was “Not Active” in each case.

`c1ccc(-c2cc3ccccc3[nH]2)cc1` [2-PHENYL-1H-INDOLE]: the result in [3] and in [4] was inactive. Besides, the IC50 result in assay [18] (u-87mg atcc) and in assay [19] (1321-n1) was “Not Active” in each case. Also, the inhibition of growth at 400 µM in [20] turned out to be 7%.

`OCc1c[nH]c2ccccc12` [INDOLE-3-CARBINOL]: the concentration for half-maximal inhibition (IC50) in assay [18] (Homo sapiens, U-87 MG, 48 h, read-out: IC50) is 526 µM; in assay [19] (Homo sapiens, 1321-N1, 48 h, read-out: IC50) it was 309 µM.
